In ChEMBL document CHEMBL1129032, “Synthesis and phospholipase A2 inhibitory activity of thielocin B3 derivatives” (J Med Chem, 1996):

Key:
[1] = target: T1, Phospholipase A2, membrane associated (Rattus norvegicus, UniProt P14423); experiment: In vitro inhibition of rat secretory Phospholipase A2 (group II).
T1 sequence (P14423 whole entry): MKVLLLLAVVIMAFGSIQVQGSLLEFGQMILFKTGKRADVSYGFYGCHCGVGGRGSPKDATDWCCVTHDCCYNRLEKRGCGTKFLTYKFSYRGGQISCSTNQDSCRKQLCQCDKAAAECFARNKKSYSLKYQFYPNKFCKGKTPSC
Method in brief: (§1)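 PLA2 enzymes: recombinant human group I or II, or group II purified from rat platelets (single ~14 kDa band on SDS-PAGE). Substrate was 1-palmitoyl-2-[1-14C]linoleoyl-PE diluted with egg-yolk PE to 2000 dpm/nmol. Reaction started by adding enzyme, adjusted so hydrolysis stayed below 20%. Compounds in DMSO (2% final) against a DMSO control. IC50 read graphically from % inhibition vs log concentration, three independent experiments in duplicate.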

[2] = target: T2, Phospholipase A2, membrane associated (Homo sapiens, UniProt P14555); experiment: In vitro inhibition of human recombinant secretory Phospholipase A2 (group II).; method in brief: as §1
T2 sequence (P14555 whole entry): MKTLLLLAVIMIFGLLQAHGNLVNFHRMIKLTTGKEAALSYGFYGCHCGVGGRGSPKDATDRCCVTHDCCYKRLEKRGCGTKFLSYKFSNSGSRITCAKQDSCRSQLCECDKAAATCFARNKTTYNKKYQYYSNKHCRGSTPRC

Phospholipase A2 = Phospholipase A2 (Homo sapiens, UniProt P04054); experiment: In vitro inhibition of human recombinant secretory Phospholipase A2 (group I).; method in brief: as §1
Rattus norvegicus [3] = species on record: Rattus norvegicus; experiment: Inhibition of A-23187 stimulated Thromboxane B2 production from rat platelets by 10 uM.; type: functional; parameters: scale not given: the % may be the effect or the level left
Method in brief: (§2)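 Rat platelets from citrate-dextrose blood with PGE1 were sedimented and labelled with [3H]AA (20 µCi/mL, 2.0 h, room temperature), gel-filtered, and used at 5 × 10^8 cells/mL. Stimulation used A23187 2 µM (DMSO 0.4%) plus compound (DMSO 0.2%), stopped with 0.1 N HCl. [3H]AA and [3H]TXB2 were separated by TLC and counted. Result given as % of A23187-induced increase over DMSO control, mean ± SEM of three experiments.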

Rattus norvegicus [4] = species on record: Rattus norvegicus; experiment: Inhibition of A-23187 stimulated Arachidonic acid production from rat platelets by 10 uM.; type: functional; parameters: scale not given: the % may be the effect or the level left; method in brief: as §2
[5] = target: T2, Phospholipase A2, membrane associated; experiment: In vitro inhibition of human recombinant secretory Phospholipase A2 (group II); No inhibition.; method in brief: as §1
[6] = target: T1, Phospholipase A2, membrane associated; experiment: In vitro inhibition of rat secretory Phospholipase A2 (group II); No inhibition.; method in brief: as §1

Phospholipase A2, sequence (P04054 whole entry): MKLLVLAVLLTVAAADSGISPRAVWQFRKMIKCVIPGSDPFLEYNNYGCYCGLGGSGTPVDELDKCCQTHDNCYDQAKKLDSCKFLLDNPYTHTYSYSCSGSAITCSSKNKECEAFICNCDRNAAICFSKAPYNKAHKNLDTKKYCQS

SMILES	IC50 [1] [nM]	IC50 [2] [nM]	IC50 (Phospholipase A2) [nM]	Activity (Rattus norvegicus [3]) [%]	Activity (Rattus norvegicus [4]) [%]	IC50 [5]	IC50 [6]
COc1c(C)c(OC(=O)c2c(C)c(C)c(OC(=O)CCC(=O)Oc3c(C)c(C)c(C(=O)Oc4c(C)c(C)c(C(=O)O)c(OC)c4C)c(OC)c3C)c(C)c2OC)c(C)c(C)c1C(=O)O	40	940	60000	–	–	–	–
COc1ccc(Sc2ccc(OC)c(C(=O)Oc3c(C)c(C)c(C(=O)Oc4c(C)c(C)c(C(=O)O)c(OC)c4C)c(OC)c3C)c2)cc1C(=O)Oc1c(C)c(C)c(C(=O)Oc2c(C)c(C)c(C(=O)O)c(OC)c2C)c(OC)c1C	49	130	55000	0	2.8	–	–
COc1c(C)c(OC)c(C(=O)Oc2c(C)c(C)c(C(=O)O)c(OC)c2C)c(C)c1Cc1c(C)c(C(=O)Oc2c(C)c(C)c(C(=O)O)c(OC)c2C)c(OC)c(C)c1OC	4600	2800	90000	–	–	–	–
COc1ccc(Sc2ccc(OC)c(C(=O)Oc3c(C)c(C)c(C(=O)Oc4c(C)c(C)c(C(=O)O)c(OC)c4C)c(OC)c3C)c2)cc1C(=O)O	2100	4100	100000	–	–	–	–
COc1c(C)c(OC(=O)c2c(C)c(C)c(OC(=O)c3cc(=O)cc(C(=O)Oc4c(C)c(C)c(C(=O)Oc5c(C)c(C)c(C(=O)O)c(OC)c5C)c(OC)c4C)o3)c(C)c2OC)c(C)c(C)c1C(=O)O	880	5800	100000	46.3	55.2	–	–
COc1c(C)c(OC(=O)c2c(C)c(C)c(OC(=O)/C=C/C(=O)Oc3c(C)c(C)c(C(=O)Oc4c(C)c(C)c(C(=O)O)c(OC)c4C)c(OC)c3C)c(C)c2OC)c(C)c(C)c1C(=O)O	330	2200	> 100000	65.8	70.7	–	–
COc1c(C)c(OC(=O)c2c(C)c(C)c(OC(=O)c3cccc(C(=O)Oc4c(C)c(C)c(C(=O)Oc5c(C)c(C)c(C(=O)O)c(OC)c5C)c(OC)c4C)c3)c(C)c2OC)c(C)c(C)c1C(=O)O	120	230	> 100000	0.1	49.2	–	–
COc1c(C)c(OC)c(C(=O)Oc2c(C)c(C)c(C(=O)Oc3c(C)c(C)c(C(=O)O)c(OC)c3C)c(OC)c2C)c(C)c1Cc1c(C)c(C(=O)Oc2c(C)c(C)c(C(=O)Oc3c(C)c(C)c(C(=O)O)c(OC)c3C)c(OC)c2C)c(OC)c(C)c1OC	130	190	> 100000	–	–	–	–
Cc1c(O)c(Cc2c(C)c(C(=O)Oc3c(C)c(C)c(C(=O)Oc4c(C)c(C)c(C(=O)O)c(O)c4C)c(O)c3C)c(O)c(C)c2O)c(C)c(C(=O)Oc2c(C)c(C)c(C(=O)Oc3c(C)c(C)c(C(=O)O)c(O)c3C)c(O)c2C)c1O	950	2400	> 100000	–	–	–	–
COc1c(C)c(OC(=O)c2c(C)c(C)c(OC(=O)c3c(C)c(CN[C@@H](C)c4ccccc4)c(O)c(C)c3O)c(C)c2OC)c(C)c(C)c1C(=O)O	360	840	60000	–	–	–	–
COc1c(C)c(OC)c(C(=O)O)c(C)c1Cc1c(C)c(C(=O)Oc2c(C)c(C)c(C(=O)Oc3c(C)c(C)c(C(=O)O)c(OC)c3C)c(OC)c2C)c(OC)c(C)c1OC	3000	3000	> 100000	–	–	–	–
COc1cc(OC)c(C(=O)Oc2c(C)c(C)c(C(=O)Oc3c(C)c(C)c(C(=O)O)c(OC)c3C)c(OC)c2C)cc1Oc1cc(C)c(OC)c(C(=O)Oc2c(C)c(C)c(C(=O)Oc3c(C)c(C)c(C(=O)O)c(OC)c3C)c(OC)c2C)c1	35	240	6600	0	19.7	–	–
COc1ccc(S(=O)(=O)c2ccc(OC)c(C(=O)Oc3c(C)c(C)c(C(=O)Oc4c(C)c(C)c(C(=O)O)c(OC)c4C)c(OC)c3C)c2)cc1C(=O)Oc1c(C)c(C)c(C(=O)Oc2c(C)c(C)c(C(=O)O)c(OC)c2C)c(OC)c1C	50	69	9000	–	–	–	–
COc1ccc(Sc2ccc(OC)c(C(=O)Oc3c(C)c(C)c(C(=O)Oc4c(C)c(C)c(C(=O)OCOC(=O)C(C)(C)C)c(OC)c4C)c(OC)c3C)c2)cc1C(=O)Oc1c(C)c(C)c(C(=O)Oc2c(C)c(C)c(C(=O)OCOC(=O)C(C)(C)C)c(OC)c2C)c(OC)c1C	–	–	> 100000	–	–	Not Active	Not Active
COc1ccc(Oc2ccc(OC)c(C(=O)Oc3c(C)c(C)c(C(=O)Oc4c(C)c(C)c(C(=O)O)c(OC)c4C)c(OC)c3C)c2)cc1C(=O)Oc1c(C)c(C)c(C(=O)Oc2c(C)c(C)c(C(=O)O)c(OC)c2C)c(OC)c1C	42	100	6500	0	9	–	–
COc1ccc([S+]([O-])c2ccc(OC)c(C(=O)Oc3c(C)c(C)c(C(=O)Oc4c(C)c(C)c(C(=O)O)c(OC)c4C)c(OC)c3C)c2)cc1C(=O)Oc1c(C)c(C)c(C(=O)Oc2c(C)c(C)c(C(=O)O)c(OC)c2C)c(OC)c1C	120	260	11000	–	–	–	–
COc1ccc(Sc2ccc(OC)c(C(=O)Oc3c(C)c(C)c(C(=O)O)c(OC)c3C)c2)cc1C(=O)Oc1c(C)c(C)c(C(=O)O)c(OC)c1C	2500	4800	> 100000	–	–	–	–
COc1ccc(Oc2ccc(OC)c(C(=O)Oc3c(C)c(C)c(C(=O)O)c(OC)c3C)c2)cc1C(=O)Oc1c(C)c(C)c(C(=O)O)c(OC)c1C	3400	75000	> 100000	–	–	–	–
CC1=C(CC/C(C)=C/CCC2=CC[C@H](C3=CC(=O)O[C@H]3O)O[C@H]2O)C(C)(C)CCC1 [MANOALIDE]	2000	1500	–	–	–	–	–
CCN(CC)CCCC(C)Nc1c2ccc(Cl)cc2nc2ccc(OC)cc12 (stereo not drawn) [QUINACRINE]	320000	76000	–	–	–	–	–
COc1c(C)c(OC(=O)c2c(C)c(C)c(OC(=O)C3=C(C)[C@@](C)(O)C4(O)Oc5c(C)c(OC)c(C(=O)Oc6c(C)c(C)c(C(=O)O)c(OC)c6C)c(C)c5C[C@@]4(C)C3=O)c(C)c2OC)c(C)c(C)c1C(=O)O (stereo partly drawn) [THIELOCIN A1]	3.3	12000	135000	–	–	–	–
COc1c(C)c(OC(=O)c2c(C)c(C)c(OC(=O)c3c(C)cc(O)c(Cc4c(C)c(C(=O)Oc5c(C)c(C)c(C(=O)Oc6c(C)c(C)c(C(=O)O)c(OC)c6C)c(OC)c5C)c(O)c(C)c4O)c3O)c(C)c2OC)c(C)c(C)c1C(=O)O [THIELOCIN B3]	12	76	18000	43.7	60.3	–	–
